Data: ChEMBL document CHEMBL1132342, “Novel hypotensive agents from Verbesina caracasana. 6. Synthesis and pharmacology of caracasandiamide” (1999)
Values joined by “and” are separate entries in the source; they are usually repeats but may differ in a detail not shown here. Equal values may be shown once.

Experiments:
[1] = system: Rattus norvegicus; experiment: Maximum rate of rise of the left ventricular isovolumetric pressure was measured after iv administration of 1600 ug/Kg in the presence of acetylcholine (agonist) in anesthetized rats; format: functional, Heart left ventricle
Outline: (§1)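 Anesthetized male Wistar rats, two groups of 8, received 400 or 1600 µg/kg iv. Before and after this dose, iv agonist challenges were given: noradrenaline 1 µg/kg, adrenaline, acetylcholine 2.50 µg/kg, or isoprenaline. Systolic/diastolic BP, heart rate and dP/dt responses were recorded before (control) and after dosing; significance was set at p < 0.05 versus control.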

[2] = system: Rattus norvegicus; experiment: Maximum rate of rise of the left ventricular isovolumetric pressure was measured after iv administration of 400 ug/Kg in the presence of adrenaline (agonist) in anesthetized rats; format: functional, Heart left ventricle; outline: as §1
[3] = system: Rattus norvegicus; experiment: Change in stroke volume after iv administration of 200 ug/Kg in anesthetized rats; format: functional
Outline: (§2)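 Male Wistar rats (299 ± 3 g) were anesthetized with ethylurethane ip, tracheally cannulated and breathing spontaneously, at 37 °C, and stabilized for 60 min. Doses of 50-3200 µg/kg (ratio 2.0) in saline were injected by femoral vein, 50 µL each. Recordings: femoral arterial BP, electromagnetic abdominal-aortic flow, SV from integrated pulsatile flow, polygraphic RF. Peak changes, mean ± SE, n = 12 (n = 7 at 3200).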

[4] = system: Rattus norvegicus; experiment: Maximum rate of rise of the left ventricular isovolumetric pressure was measured after iv administration of 400 ug/Kg in the presence of isoprenaline (agonist) in anesthetized rats; format: functional, Heart left ventricle; outline: as §1
[5] = system: Rattus norvegicus; experiment: Change in heart rate after iv administration of 4.12 uM/Kg in anesthetized rats; format: functional
[6] = system: Rattus norvegicus; experiment: Change in diastolic blood pressure after iv administration of 4.12 uM/Kg in anesthetized rats; format: functional, Artery
[7] = system: Rattus norvegicus; experiment: Maximum rate of rise of the left ventricular isovolumetric pressure was measured after iv administration of 800 ug/Kg compound (treatment with papaverine(1 mg/Kg/min, iv)in anesthetized rats; format: functional, Heart left ventricle
Outline: (§3)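 Anesthetized rats, n = 6 per group, received iv doses of 200–1600 µg/kg (ratio 2.0) either alone (control) or under pretreatment: continuous iv papaverine infusion 1 mg/kg/min, reserpine 5 mg/kg/day ip for 2 days, or hexamethonium 5 mg/kg iv. Peak changes in BP, heart rate and dP/dt recorded; means ± SE, p < 0.05 versus control.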

[8] = system: Rattus norvegicus; experiment: Maximum rate of rise of the left ventricular isovolumetric pressure after iv administration of 400 ug/Kg compound (treatment with hexamethonium (5 mg/Kg, iv)in anesthetized rats; format: functional, Heart left ventricle; outline: as §3
[9] = system: Rattus norvegicus; experiment: Change in diastolic blood pressure after iv administration of 1600 ug/Kg compound (treatment with reserpine(5 mg/kg/day for 2 days, ip)in anesthetized rats; format: functional, Artery
Outline: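 In anesthetized male Wistar rats, responses to iv compound (200–1600 µg/kg, ratio 2.0) were measured alone and under three pretreatments: continuous iv papaverine infusion (1 mg/kg/min), ip reserpine (5 mg/kg/day for 2 days), or iv hexamethonium (5 mg/kg). Peak changes are given as mean ± SE, n = 6 per group; p < 0.05 versus control.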

[10] = system: Rattus norvegicus; experiment: Maximum rate of rise of the left ventricular isovolumetric pressure was measured after iv administration of 400 ug/Kg in anesthetized rats; format: functional, Heart left ventricle
Outline: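 Urethane-anesthetized (10% w/v, […] ip in saline) adult male Wistar rats, trachea cannulated, breathing spontaneously, 37 °C. Femoral artery catheter for blood pressure, femoral vein for dosing. Sequential iv doses 50–3200 µg/kg (ratio 2.0) in saline, each given after parameters returned to baseline. Peak changes recorded; means ± SE, n = 12 (n = 7 at 3200 µg/kg).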

[11] = system: Rattus norvegicus; experiment: Change in diastolic blood pressure after iv administration of 400 ug/Kg in the presence of acetylcholine (agonist) in anesthetized rats; format: functional, Artery
Outline: (§4)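 Urethane-anesthetized male Wistar rats (16 rats, two equal groups) received 400 or 1600 µg/kg compound iv. Cardiovascular responses to iv agonist boluses (noradrenaline 1 µg/kg, acetylcholine 2.50 µg/kg, adrenaline, isoprenaline) were measured before and after compound dosing. Peak responses are given as mean ± SE; p < 0.05 versus control mean.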

[12] = system: Rattus norvegicus; experiment: Change in systolic blood pressure after iv administration of 1600 ug/Kg in the presence of noradrenaline (agonist) in anesthetized rats; format: functional, Artery
[13] = system: Rattus norvegicus; experiment: Change in diastolic blood pressure after iv administration of 1600 ug/Kg in the presence of isoprenaline (agonist) in anesthetized rats; format: functional, Artery; outline: as §4
[14] = system: Rattus norvegicus; experiment: Maximum rate of rise of the left ventricular isovolumetric pressure was measured after iv administration of 4.12 uM/kg in anesthetized rats; ratio given for dP/dt; format: functional, Heart left ventricle
[15] = system: Rattus norvegicus; experiment: Change in respiratory frequency after iv administration of 100 ug/Kg in anesthetized rats; format: functional; outline: as §2
[16] = system: Rattus norvegicus; experiment: Change in heart rate after iv administration of 3200 ug/Kg in anesthetized rats; format: functional
Outline: (§5)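 Adult male Wistar rats under ip ethylurethane (10% w/v in saline, 1 mL/kg) with tracheal cannula and spontaneous breathing, kept at 37 °C. Arterial BP was recorded by femoral artery catheter; compound in saline (50 µL) was given via femoral vein at 50–3200 µg/kg, ratio 2.0. Peak change is given as mean ± SE, n = 12 (n = 7 at 3200 µg/kg).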

[17] = system: Rattus norvegicus; experiment: Change in diastolic blood pressure after iv administration of 1600 ug/Kg in the presence of noradrenaline (agonist) in anesthetized rats; format: functional, Artery; outline: as §4
[18] = system: Rattus norvegicus; experiment: Change in stroke volume after iv administration of 800 ug/Kg in anesthetized rats; format: functional; outline: as §2
[19] = system: Rattus norvegicus; experiment: Change in respiratory frequency after iv administration of 50 ug/Kg in anesthetized rats; format: functional; outline: as §2
[20] = system: Rattus norvegicus; experiment: Change in systolic blood pressure after iv administration of 1600 ug/Kg in the presence of adrenaline (agonist) in anesthetized rats; format: functional, Artery
[21] = system: Rattus norvegicus; experiment: Change in stroke volume after iv administration of 3200 ug/Kg in anesthetized rats; format: functional; outline: as §2
[22] = system: Rattus norvegicus; experiment: Change in systolic blood pressure after iv administration of 400 ug/Kg in the presence of isoprenaline (agonist) in anesthetized rats; format: functional, Artery; outline: as §1
[23] = system: Rattus norvegicus; experiment: Change in respiratory frequency after iv administration of 3200 ug/Kg in anesthetized rats; format: functional; outline: as §2
[24] = system: Rattus norvegicus; experiment: Change in heart rate after iv administration of 200 ug/Kg in anesthetized rats; format: functional; outline: as §5
[25] = system: Rattus norvegicus; experiment: Change in systolic blood pressure after iv administration of 1600 ug/Kg in the presence of acetylcholine (agonist) in anesthetized rats; format: functional, Artery
[26] = system: Rattus norvegicus; experiment: Change in diastolic blood pressure after iv administration of 800 ug/Kg in anesthetized rats; format: functional, Artery; outline: as §5
[27] = system: Rattus norvegicus; experiment: Change in systolic blood pressure after iv administration of 100 ug/Kg in anesthetized rats; format: functional, Artery; outline: as §2
[28] = system: Rattus norvegicus; experiment: Change in heart rate after iv administration of 400 ug/Kg in the presence of isoprenaline (agonist) in anesthetized rats; format: functional; outline: as §4

For `COc1ccc(C2C(c3ccc(OC)c(OC)c3)[C@H](C(=O)NCCCC/N=C(\N)NCC=C(C)C)[C@@H]2C(=O)NCCCC/N=C(\N)NCC=C(C)C)cc1OC` (stereo partly specified) [CARACASANDIAMIDE], the dP/dt [1] was -6821 mmHg s-1, the dP/dt [2] was 6848 mmHg s-1 and the “Change in stroke volume” value [3] was 11%. The Stroke volume [3] was 23 µL, the dP/dt [4] was 13696 mmHg s-1 and the Heart rate [5] was -35 beats min-1. The BP [6] was -47 mmHg, the dP/dt [7] was 2967 mmHg s-1 and the dP/dt [8] was 3938 mmHg s-1. The BP [9] was -15 mmHg, the “Change in dP/dt” value [10] was 43% and the dP/dt [10] was 2615 mmHg s-1. It also gave a BP [11] of -45 mmHg, a BP [12] of 24 mmHg and a BP [13] of -66 mmHg. The dP/dt [14] was 3990 mmHg s-1, the “Change in respiratory frequency” value [15] was 6 beats min-1 and 6% and the “Change in heart rate” value [16] was -11%. For the same compound, the Heart rate [16] was -41 beats min-1, the BP [17] was 10 mmHg and the “Change in stroke volume” value [18] was -43%. For the same compound, the Stroke volume [18] was -86 µL, the “Change in respiratory frequency” value [19] was 5 beats min-1 and 5% and the BP [20] was 14 mmHg. For the same compound, the “Change in stroke volume” value [21] was -58%, the Stroke volume [21] was -117 µL and the BP [22] was -36 mmHg. For the same compound, the “Change in respiratory frequency” value [23] was -67 beats min-1 and -70%, the “Change in heart rate” value [24] was -4% and the Heart rate [24] was -13 beats min-1. The BP [25] was -38 mmHg, the BP [26] was -31 mmHg and the “Change in BP” value [26] was -40%. For the same compound, the BP [27] was 12 mmHg, the “Change in BP” value [27] was 12% and the Heart rate [28] was 69 beats min-1.
